Counter-ions that a name gives are not always drawn. Starred links: 1 amine or outer side, 2 acyl side, 3 side chain; linkers in the order of their positions; H or OH if unused. Non-standard residues stand in square brackets, D forms with d. Residues, ends and D or L forms follow the SMILES beside them. Groups on a side chain read outwards from the residue. *: point of attachment. Met(O) = CS(=O)CC[C@H](N)C(=O)O; Isobutyryl = CC(C)C(=O)*; Cbz = O=C(OCc1ccccc1)*; Dap = NC[C@H](N)C(=O)O; Boc = CC(C)(C)OC(=O)*; CO = O=C([*:1])[*:2]; Propionyl = CCC(=O)*; Tfa = O=C(C(F)(F)F)*; Bz = O=C(c1ccccc1)*; Ms = CS(=O)(=O)*; Moc = COC(=O)*; For = O=C*
Legend:
Human rhinovirus sp. = test: Effective concentration in HRV-14 infected H1- HeLa cells by protection assay.; type: functional, organism-based
Procedure, shortened: (§1)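 Cell protection assay in H1-HeLa cells infected with the named HRV serotype, using virus stocks propagated in H1-HeLa cells. Values reported are the 50% effective concentration (EC50), the 50% toxic concentration (TC50) and the therapeutic index (TI).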

[1] = target: T1, Human rhinovirus A protease (Human rhinovirus sp., UniProt Q4U254); test: Binding affinity against HRV-14 3C protease.
T1 sequence (Q4U254 whole entry): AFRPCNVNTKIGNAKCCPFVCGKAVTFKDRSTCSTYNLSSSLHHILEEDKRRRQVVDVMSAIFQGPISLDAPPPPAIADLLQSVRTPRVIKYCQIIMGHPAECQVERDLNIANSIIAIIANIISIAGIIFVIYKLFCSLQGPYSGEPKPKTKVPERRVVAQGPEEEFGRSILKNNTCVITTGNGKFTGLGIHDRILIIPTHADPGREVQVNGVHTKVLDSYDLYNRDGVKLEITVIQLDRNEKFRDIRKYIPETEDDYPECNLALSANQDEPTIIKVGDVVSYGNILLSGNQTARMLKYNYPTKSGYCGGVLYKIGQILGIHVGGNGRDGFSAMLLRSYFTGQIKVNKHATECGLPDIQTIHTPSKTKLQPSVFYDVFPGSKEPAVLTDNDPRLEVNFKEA
Procedure, shortened: (§2)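 Recombinant 3C protease of the named HRV serotype, expressed and purified. Ki was determined by a continuous fluorescence resonance energy transfer cleavage assay, with 5 mM dithiothreitol included in the assay. Reported standard deviation ±10%.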

[2] = Toxic concentration on HRV-14 infected H1- HeLa cells by protection assay.; type: toxicity, cell-based; settings: human, H1-HeLa cells infected with HRV-14; read-out: TC50 (the source's name); procedure, shortened: as §1
[3] = Therapeutic Index against HRV-14 virus infection; type: organism-based; settings: rhinovirus b14, H1-HeLa cells; read-out: TI; procedure, shortened: as §1
HeLa [4] = test: Effective concentration was measured on HRV-16 infected H1- HeLa cells by protection assay.; type: functional, cell-based; settings: Homo sapiens; procedure, shortened: as §1
HeLa [5] = test: Effective concentration was measured on HRV-2 infected H1- HeLa cells by protection assay.; type: functional, cell-based; settings: Homo sapiens; procedure, shortened: as §1
HeLa [6] = test: Effective concentration was measured on HRV-89 infected H1- HeLa cells by protection assay.; type: functional, cell-based; settings: Homo sapiens; procedure, shortened: as §1
[7] = target: T1, Human rhinovirus A protease; test: Binding affinity was measured against HRV-16 3C protease; procedure, shortened: as §2
[8] = target: T1, Human rhinovirus A protease; test: Binding affinity was measured against HRV-2 3C protease; procedure, shortened: as §2
[9] = target: T1, Human rhinovirus A protease; test: Binding affinity was measured against HRV-89 3C protease; procedure, shortened: as §2
[10] = Toxic concentration was measured on HRV-16 infected H1- HeLa cells by protection assay.; type: ADME, cell-based; settings: human, H1-HeLa cells infected with HRV-16; read-out: TC50 (the source's name); procedure, shortened: as §1
[11] = Toxic concentration was measured on HRV-2 infected H1- HeLa cells by protection assay.; type: ADME, cell-based; settings: human, H1-HeLa cells infected with HRV-2; read-out: TC50 (the source's name); procedure, shortened: as §1
[12] = Toxic concentration was measured on HRV-89 infected H1- HeLa cells by protection assay.; type: ADME, cell-based; settings: human, H1-HeLa cells infected with HRV-89; read-out: TC50 (the source's name); procedure, shortened: as §1

Molecule CC(C)C[C@H](NC(=O)OCc1ccccc1)C(=O)N[C@@H](Cc1ccccc1)C(=O)N[C@H](C=O)CNC(=O)C(F)(F)F (Cbz-Leu-Phe-[Dap](Tfa)-aldehyde) has an EC50 (Human rhinovirus sp.) of 1800 nM, a Ki [1] of 146 nM and a CC50 [2] of 25000 nM. The selectivity ratio [3] was 14.

With CC(=O)N(C)C[C@@H](C=O)NC(=O)[C@H](Cc1ccccc1)NC(=O)[C@H](CC(C)C)NC(=O)OCc1ccccc1 the EC50 (Human rhinovirus sp.) was 5200 nM, the Ki [1] was 469 nM and the CC50 [2] was 100000 nM. For the same molecule, the selectivity ratio [3] was 19.

Molecule CC(C)C[C@H](NC(=O)OCc1ccccc1)C(=O)N[C@@H](Cc1ccccc1)C(=O)N[C@H](C=O)CCC(=O)NC(c1ccccc1)(c1ccccc1)c1ccccc1 has an EC50 (Human rhinovirus sp.) of over 15800 nM, a Ki [1] of 40 nM and a CC50 [2] of 15800 nM.

Molecule CC(C)C[C@H](NC(=O)OCc1ccccc1)C(=O)N[C@@H](Cc1ccccc1)C(=O)N[C@H](C=O)CNC(=O)C(C)C (Cbz-Leu-Phe-[Dap](Isobutyryl)-aldehyde) has an EC50 (Human rhinovirus sp.) of 4000 nM, a Ki [1] of 18 nM and a CC50 [2] of 18000 nM. For the same molecule, the selectivity ratio [3] was 5.

Molecule CC(C)C[C@H](NC(=O)OCc1ccccc1)C(=O)N[C@@H](Cc1ccccc1)C(=O)N[C@H](C=O)CCC(=O)N(C)C (Cbz-Leu-Phe-Glu(NMe2)-aldehyde) has an EC50 (Human rhinovirus sp.) of 1300 nM, a Ki [1] of 5 nM and a CC50 [2] of 63000 nM. It also gave a selectivity ratio [3] of 48.

Work on CC(C)C[C@H](NC(=O)OCc1ccccc1)C(=O)N[C@@H](Cc1ccccc1)C(=O)N[C@H](C=O)CNC(=O)c1ccno1 yielded an EC50 (Human rhinovirus sp.) of 1500 nM, a Ki [1] of 5 nM and a CC50 [2] of 59500 nM. The selectivity ratio [3] was 40.

With CC(C)C[C@H](NC(=O)OCc1ccccc1)C(=O)N[C@@H](Cc1ccccc1)C(=O)N[C@H](C=O)CNS(C)(=O)=O (Cbz-Leu-Phe-[Dap](Ms)-aldehyde) the EC50 (Human rhinovirus sp.) was 20000 nM, the Ki [1] was 640 nM and the CC50 [2] was 63000 nM. The selectivity ratio [3] was 3.

With CC(C)C[C@H](NC(=O)OCc1ccccc1)C(=O)N[C@@H](Cc1ccccc1)C(=O)N[C@H](C=O)CC[S+](C)[O-] (stereo partly drawn) (Cbz-Leu-Phe-[Met(O)]-aldehyde) the EC50 (Human rhinovirus sp.) was 4500 nM, the Ki [1] was 5 nM and the CC50 [2] was over 100000 nM. It also gave a selectivity ratio [3] of over 22.

For CC(C)C[C@H](NC(=O)OCc1ccccc1)C(=O)N[C@@H](Cc1ccccc1)C(=O)N[C@H](C=O)CNC(=O)OC(C)(C)C (Cbz-Leu-Phe-[Dap](Boc)-aldehyde), the EC50 (Human rhinovirus sp.) was 2000 nM, the Ki [1] was 66 nM and the CC50 [2] was 56200 nM. For the same molecule, the selectivity ratio [3] was 28.

CC(C)C[C@H](NC(=O)OCc1ccccc1)C(=O)N[C@@H](Cc1ccccc1)C(=O)N[C@H](C=O)CCC#N gave an EC50 (Human rhinovirus sp.) of 8000 nM, a Ki [1] of 190 nM and a CC50 [2] of 31000 nM. For the same molecule, the selectivity ratio [3] was 4.

Work on CCC(=O)NC[C@@H](C=O)NC(=O)[C@H](Cc1ccccc1)NC(=O)[C@H](CC(C)C)NC(=O)OCc1ccccc1 (Cbz-Leu-Phe-[Dap](Propionyl)-aldehyde) yielded an EC50 (Human rhinovirus sp.) of 1300 nM, a Ki [1] of 7 nM and a CC50 [2] of over 100000 nM. The selectivity ratio [3] was over 77.

For CC(=O)NC[C@@H](C=O)NC(=O)[C@H](Cc1ccccc1)NC(=O)[C@H](CC(C)C)NC(=O)OCc1ccccc1 (Cbz-Leu-Phe-[Dap](Ac)-aldehyde), the EC50 (Human rhinovirus sp.) was 2400 nM, the EC50 (HeLa [4]) was 2100 nM and the EC50 (HeLa [5]) was 3100 nM. It also gave an EC50 (HeLa [6]) of 2200 nM, a Ki [1] of 6 nM and a Ki [7] of 69 nM. For the same molecule, the Ki [8] was 160 nM, the Ki [9] was 36 nM and the CC50 [2] was 316000 nM. It also gave a CC50 [10] of over 100000 nM, a selectivity ratio [3] of 132 and a CC50 [11] of over 100000 nM. For the same molecule, the CC50 [12] was over 100000 nM.

In the case of COC(=O)NC[C@@H](C=O)NC(=O)[C@H](Cc1ccccc1)NC(=O)[C@H](CC(C)C)NC(=O)OCc1ccccc1 (Cbz-Leu-Phe-[Dap](Moc)-aldehyde), the EC50 (Human rhinovirus sp.) is reported as 5000 nM, the Ki [1] is reported as 132 nM and the CC50 [2] is reported as 56200 nM. The selectivity ratio [3] was 11.

CC(C)C[C@H](NC(=O)OCc1ccccc1)C(=O)N[C@@H](Cc1ccccc1)C(=O)N[C@H](C=O)CNC(=O)c1ccccc1 (Cbz-Leu-Phe-[Dap](Bz)-aldehyde) showed an EC50 (Human rhinovirus sp.) of 1000 nM, a Ki [1] of 12 nM and a CC50 [2] of 51200 nM. It also gave a selectivity ratio [3] of 51.

Molecule CC(C)C[C@H](NC(=O)OCc1ccccc1)C(=O)N[C@@H](Cc1ccccc1)C(=O)N[C@H](C=O)CNC=O (Cbz-Leu-Phe-[Dap](For)-aldehyde) has an EC50 (Human rhinovirus sp.) of 1600 nM, a Ki [1] of 73 nM and a CC50 [2] of 206000 nM. The selectivity ratio [3] was 129.

For CC(C)C[C@H](NC(=O)OCc1ccccc1)C(=O)N[C@@H](Cc1ccccc1)C(=O)N[C@H](C=O)CCC(N)=O (Cbz-Leu-Phe-Gln-aldehyde), the EC50 (Human rhinovirus sp.) was 66000 nM, the Ki [1] was 3600 nM and the CC50 [2] was 398000 nM. It also gave a selectivity ratio [3] of 6.

With CC(C)C[C@H](NC(=O)OCc1ccccc1)C(=O)N[C@@H](Cc1ccccc1)C(=O)N[C@H](C=O)CNC(=O)N(C)C (Cbz-Leu-Phe-[Dap]([CO-NMe2])-aldehyde) the EC50 (Human rhinovirus sp.) was 2100 nM, the Ki [1] was 10 nM and the CC50 [2] was 99000 nM. It also gave a selectivity ratio [3] of 47.

For CC(C)C[C@H](NC(=O)OCc1ccccc1)C(=O)N[C@@H](Cc1ccccc1)C(=O)N[C@H](C=O)CN1CCCC1=O, the EC50 (Human rhinovirus sp.) was 4000 nM, the Ki [1] was 52 nM and the CC50 [2] was over 100000 nM. It also gave a selectivity ratio [3] of over 25.

From ChEMBL document CHEMBL1131035, “Tripeptide aldehyde inhibitors of human rhinovirus 3C protease: design, synthesis, biological evaluation, and cocrystal structure solution of P1 glutamine isosteric replacements” (J Med Chem, 1998)
